TNAP act hi DEA – increases human TNAP activity under high phosphate acceptor concentration | AID 1136 | 200,000 tested, under 10 active | P05186 | purified TNAP, CDP-star luminescence, 1 M DEA, 30 min; active compounds read high; 0 = EDTA background, 1 = DMSO-only activity | activation factor at 20 µM;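 active = activation factor at least 2 at 20 µM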
Target sequence (P05186 whole entry, looked up): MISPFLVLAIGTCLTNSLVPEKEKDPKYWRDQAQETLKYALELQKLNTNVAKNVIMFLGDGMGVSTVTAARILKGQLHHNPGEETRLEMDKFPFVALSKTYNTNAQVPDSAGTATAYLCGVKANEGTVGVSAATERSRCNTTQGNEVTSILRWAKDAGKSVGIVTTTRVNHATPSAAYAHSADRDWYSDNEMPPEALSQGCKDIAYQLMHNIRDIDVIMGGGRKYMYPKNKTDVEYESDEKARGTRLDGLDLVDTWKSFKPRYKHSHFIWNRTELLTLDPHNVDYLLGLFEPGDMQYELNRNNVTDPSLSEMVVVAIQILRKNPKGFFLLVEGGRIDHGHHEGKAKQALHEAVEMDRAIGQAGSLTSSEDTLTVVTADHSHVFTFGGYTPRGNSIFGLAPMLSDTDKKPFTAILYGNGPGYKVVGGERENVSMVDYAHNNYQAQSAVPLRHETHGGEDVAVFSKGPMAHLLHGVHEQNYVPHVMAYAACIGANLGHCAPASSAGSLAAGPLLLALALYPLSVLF
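Test system – human TNAP · Doses – 20 µM single point · Incubation – 30 min, room temperature · Signal – luminescent substrate turnover signal · Read-out basis – activation factor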
TNAP inh no acc – blocks human TNAP activity with no phosphate acceptor present; P05186; purified TNAP, CDP-star luminescence, 30 min; inhibition, % at 20 µM; 200,000 compounds, 0.26% hits; AID 1012;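 active = tissue-nonspecific alkaline phosphatase inhibition above about 50% at 20 µM in the single-dose screen, limit read from the data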;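 also: 0% = DMSO negative control and 100% = EDTA positive control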
TNAP inh hi DEA – blocks human TNAP under high phosphate acceptor concentration | purified TNAP, CDP-star luminescence, 1 M DEA | inhibition, % at 20 µM | 200,000 compounds, 0.03% hits | P05186 | AID 1135;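 active = over 50% inhibition of tissue-nonspecific alkaline phosphatase at 20 µM in the single-dose screen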;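 also: plate controls were DMSO wells for no effect and EDTA-quenched wells as full inhibition for full effect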
Calb biofilm kill – mixture kills Candida albicans biofilm cells. C. albicans biofilm persisters + clotrimazole, fluorescence viability; primary screen in compound mixtures of four per well. inhibition, % at 7.6 µM. 120,000 compounds, 0.02% hits;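 active = inhibition above 30.3% in the primary screen of four-compound pools, then above 30% when the compound was retested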;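 also: compounds exposed to preformed 24 h biofilms for 48 h; 0% = untreated biofilm control and 100% = clotrimazole plus chlorhexidine kill blank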
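Test system: C. albicans biofilms. Buffer or medium: RPMI/MOPS medium, pH 7.0. Timing: 48 h compound exposure at 37 °C. Technique: Alamar Blue fluorescence. Evaluation: percent inhibition of biofilm viability.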
Starred values were filed as active, the others as inactive; / = not tested or not shown. Shown are actives, neighbours in structure and some others; about 0.28% of the full set was active somewhere.

SMILES	TNAP act hi DEA	TNAP inh no acc	TNAP inh hi DEA	Calb biofilm kill
COc1ccc(NC(=O)c2cccn(CC=C(C)C)c2=O)cc1	1	-10	-4	-5
COc1ccc(C=C2C(=O)c3ccccc3C2=O)cc1O	0.5	-12	53*	9
COc1ccc2nc(-n3c(O)c(C4=c5ccccc5=NC4=O)[nH]c3=S)sc2c1	0.1	45	88*	29
COc1ccc(-c2[nH]nc3oc(=O)cc(C)c23)cc1	0.9	90*	8	/
Cc1cc(/C=N/Nc2nc(N)ncc2[N+](=O)[O-])c(C)n1-c1cccc(C(F)(F)F)c1	/	/	/	16
O=C(NNC(=O)c1ccccc1O)c1ccc(Cl)cc1	1	-56	-1	/
Cc1sc(NC(=O)CCCC(=O)O)c(C(N)=O)c1-c1ccccc1	1	5	-1	17
CN1/C(=C\C=C2/SC(=S)N(CC(=O)O)C2=O)C(C)(C)c2ccccc21	0.5	52*	50*	-6
O=C1/C(=C/c2ccc(O)cc2)SC(=S)N1Cc1cccnc1	0.4	11	63*	14
CC[C@H](C)[C@H](NC(N)=O)C(=O)Nc1ccccc1F	1	14	1	16
O=C(CSc1n[nH]c(-c2ccccc2Br)n1)NCCN1C(=O)CSC1=O	1	84*	4	7
COc1ccccc1N1C(=O)c2ccc(C(=O)Nc3nccs3)cc2C1=O	1	2	3	9
C=CCN1C(=O)/C(=C\C=C2\N(C)c3ccccc3C2(C)C)SC1=S	0.5	-4	49	11
O=C(N/N=C\c1cccnc1)c1cc(-c2ccc(Cl)s2)[nH]n1	0.8	84*	22	9
CSc1nc(-c2ccccc2)nn1C(=O)c1ccccc1	1	56*	0	/
Cc1[nH]nc2c1C(=O)CC(C)(C)C2	1	55*	-1	/
O=C(c1ccc(F)cc1)c1cn[nH]c1-c1ccccc1O	1	56*	-2	/
CC(N)(C(=O)O)c1cccc(OCc2cccc(Cl)c2)c1 (centres undefined)	/	/	/	5
Cc1cc(=O)oc2n[nH]c(-c3ccccc3)c12	1	92*	1	/
CCOc1cc(C(c2c(C)[nH][nH]c2=O)c2c(C)[nH][nH]c2=O)ccc1OS(=O)(=O)c1ccc(C)cc1	0.5	-13	52*	/
Cc1[nH]nc2c1/C(=N\O)CC(C)(C)C2	1.1	11	-5	/
Nc1nc(-c2cccnc2)nn1C(=O)c1ccc(Cl)cc1	1	0	1	13
CNc1nc(Cl)c(SC)c(N2CCOCC2)n1	1.1	-3	-6	13
CCN1/C(=C/c2ccc3cc(C)ccc3[n+]2CC)Sc2ccccc21	0.6	29	42	14
Cc1ccc(Nc2nc(N)nc(CN3CCN(Cc4ccc5c(c4)OCO5)CC3)n2)cc1C	1	-2	-4	33*
SMILES	TNAP act hi DEA	TNAP inh no acc	TNAP inh hi DEA	Calb biofilm kill
CCC(=O)n1nc(-c2ccc(Cl)cc2)nc1N	1.1	59*	-7	4
CC(=O)n1nc(-c2ccccc2)nc1NCc1ccc(N(C)C)cc1	1	50*	-4	-1
C/C(=N\NC(=O)c1ccccc1)c1cc2cc([N+](=O)[O-])ccc2oc1=O	0.4	19	58*	12
COc1ccc(-c2nc3n(n2)C(=O)CC(c2ccco2)S3)cc1 (centres undefined)	1	76*	0	/
O=C(NNC(=O)c1ccc(O)cc1O)c1ccc(Cl)cc1	1	76*	0	/
CC(C)(C)c1ccc(/C=N/NC(=S)Nc2cccnc2)cc1	0.9	-6	6	10
O=C(O)C1Nc2c(O)cc(Cl)c([N+](=O)[O-])c2C2C=CCC12 (centres undefined)	0.7	65*	31	10
Cc1ccc(C2(CCNC(C)c3cccs3)CCOC(C(C)C)C2)cc1 (centres undefined)	1	-2	-3	41*
COc1ccc2c(c1)c(C(=O)N/N=C/c1ccc(O)c(O)c1)c(C)n2C	1	56*	1	5
CCCCCCCNC(=O)C1CC(=O)N(C)C(=Nc2ccc(OC)cc2)S1 (centres undefined)	1	-4	2	17
O=C(c1n[nH]c2ccccc12)N1CCOCC1	1	22	1	14
Cc1ccc(-c2nnc(Nc3ccc4c(c3)OCO4)c3ccccc23)cc1S(N)(=O)=O	0.8	79*	17	10
CC1CC(=O)C2=C(C1)Nc1nc3ccccc3n1C2c1cccnc1 (centres undefined)	1	53*	-3	22
O=C(Nc1nc2c(s1)CN(Cc1ccccc1)CC2)C1CCC1	1	-4	-5	3
CCOC(=O)c1cc(-c2cccc([N+](=O)[O-])c2)n[nH]1	1	62*	-2	1
CC(C)CNC(=O)CN(c1cccc(Cl)c1)S(C)(=O)=O	1.1	-7	-8	4
O=C(Nc1cc(S(=O)(=O)N2CCOCC2)ccc1N1CCCC1)c1cccnc1Cl	/	/	/	22
Cc1cc(SCC(=O)N/N=C/c2ccc(O)c(O)c2)c(C)cc1Br	0.9	50*	12	/
CCS(=O)(=O)n1nc(-c2ccccc2)nc1SC	1	54*	-4	/
COc1ccc(C(=O)Nc2c(Cl)cc(Cl)cc2C(=O)N2CCOCC2)cc1	1	-7	-2	14
O=C(CSc1n[nH]c(-c2ccccc2Br)n1)NC(=O)NCc1ccco1	1	82*	0	/
CCC(c1nnc(SCC(=O)NCCc2ccc(OC)c(OC)c2)n1Cc1ccccc1)N(C)C (centres undefined)	1	-8	-4	8
Oc1cccc(/C=N/Nc2cc(N3CCOCC3)nc(N3CCOCC3)n2)c1	1	0	3	5
Cc1ccc(Nc2nc(N)nc(CN3CCN(Cc4ccc5c(c4)OCO5)CC3)n2)cc1Cl	1.1	-6	-9	/
NC(=O)c1ccc(-n2nnnc2SCC(=O)c2ccc(O)c(O)c2)cc1	0.9	82*	15	11
SMILES	TNAP act hi DEA	TNAP inh no acc	TNAP inh hi DEA	Calb biofilm kill
Clc1ccccc1-c1nc(-c2ccccc2)n[nH]1	1	91*	3	/
CN(C)c1ccc(/C=C(\C#N)C(=O)Nc2nc3c(s2)CCN(Cc2ccccc2)C3)cc1	0.7	55*	26	/
O=c1/c(=C/c2ccco2)sc2nc(-c3ccccc3Br)nn12	1.1	58*	-6	/
O=C(Nc1cc(Oc2ccccc2)cc([N+](=O)[O-])c1)C12CC3CC(C1)CC(n1cnc(Cl)n1)(C3)C2	1	-3	1	/
O=C1CCCC2=C1C(c1ccncc1)n1c(nc3ccccc31)N2 (centres undefined)	1	20	-3	14
CC(C)n1c(-c2ccccc2F)n[nH]c1=S	1	69*	3	/
N#CCc1c(C#N)c(N)nc(N2CCCC(CO)C2)c1C#N (centres undefined)	1	-12	-3	12
Cc1cc(C)c2c(-n3cccc3)nn(CC#N)c2n1	1	-10	-4	/
Cc1ccc(C)n1-c1ccc(C(=O)NN)cc1	1.1	-27	-6	18
COc1ccc(-c2nc(SCc3ccccc3)n(S(C)(=O)=O)n2)cc1	1	62*	1	/

Source: PubChem
